# Reference: ChEMBL document CHEMBL1142435, “Two-step synthesis of achiral dispiro-1,2,4,5-tetraoxanes with outstanding antimalarial activity, low toxicity, and high-stability profiles” (J Med Chem, 2008)
# What was measured:
# [1] = tested on: Plasmodium falciparum; experiment: Antimalarial activity against Plasmodium falciparum 3D7; type: functional, organism-based
# [2] = tested on: Salmonella typhimurium; experiment: Genotoxicity against Salmonella Typhimurium NM2009 assessed as induction of umu operon expression; type: toxicity, organism-based; conditions: salmonella enterica subsp. enterica serovar typhimurium
# [3] = tested on: Salmonella typhimurium; experiment: Genotoxicity against Salmonella Typhimurium TA 1535/pSK1002 assessed as induction of umu operon expression in presence of rat liver S9 fraction; type: toxicity, organism-based; conditions: salmonella enterica subsp. enterica serovar typhimurium
# In short: (§1)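 SOS/umu assay with rat liver S9-mix for metabolic activation. Tester strains carry plasmid pSK1002 with a umuC-lacZ fusion, and induced β-galactosidase activity is the read-out. Positive controls checked strain response. The highest concentration tested was 50 µM.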
# [4] = tested on: Salmonella typhimurium; experiment: Genotoxicity against Salmonella Typhimurium TA 1535/pSK1002 assessed as induction of umu operon expression; type: toxicity, organism-based; conditions: salmonella enterica subsp. enterica serovar typhimurium
# [5] = tested on: Salmonella typhimurium; experiment: Genotoxicity against Salmonella Typhimurium NM2009 assessed as induction of umu operon expression in presence of rat liver S9 fraction; type: toxicity, organism-based; conditions: salmonella enterica subsp. enterica serovar typhimurium; in short: as §1
# [6] = tested on: Plasmodium falciparum; experiment: Antimalarial activity against Plasmodium falciparum K1; type: functional, organism-based
# [7] = tested on: Plasmodium falciparum; experiment: Antimalarial activity against Plasmodium falciparum TM4; type: functional, organism-based
# [8] = tested on: Plasmodium falciparum; experiment: Antimalarial activity against Plasmodium falciparum PH3; type: functional, organism-based
# [9] = tested on: Plasmodium falciparum; experiment: Antimalarial activity against Plasmodium falciparum GC03; type: functional, organism-based
# [10] = tested on: Plasmodium falciparum; experiment: Antimalarial activity against Plasmodium falciparum HB3; type: functional, organism-based
# [11] = tested on: Plasmodium falciparum; experiment: Antimalarial activity against Plasmodium falciparum V1/S; type: functional, organism-based; conditions: V1S
# [12] = tested on: Plasmodium falciparum; experiment: Antimalarial activity against Plasmodium falciparum DD2; type: functional, organism-based
# [13] = Therapeutic index, ratio of TOX50 for rat H9c(2-1) cells to IC50 Plasmodium falciparum 3D7
# In short: (§2)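 TOX₅₀ came from resazurin reduction, with single full dose-response curves over 10 independent concentrations. The index is TOX₅₀ divided by the IC₅₀ against the P. falciparum 3D7 isolate.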
# [14] = Cytotoxicity against rat H9c(2-1) cells by resazurin reduction assay; type: cell-based; conditions: read-out: TC50 (the source's name)
# In short: (§3)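 Cytotoxicity was read by resazurin reduction. A single full dose-response curve was built from 10 independent drug concentrations to give TOX₅₀.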
# [15] = Therapeutic index, ratio of TOX50 for rat L6 cells to IC50 Plasmodium falciparum 3D7; type: cell-based; in short: as §2
# [16] = Therapeutic index, ratio of TOX50 for african green monkey (Cercopithecus aethiops) Vero cells to IC50 Plasmodium falciparum 3D7; type: cell-based; in short: as §2
# [17] = Chemical stability in water assessed as tetraoxane recovery after 7 days; type: physicochemical; conditions: read-out: Stability
# [18] = Chemical stability in dichloromethane in presence of formic acid assessed as tetraoxane recovery after 7 days; type: physicochemical; conditions: dichloromethane with formic acid; read-out: Stability
# [19] = Cytotoxicity against human […] cells by resazurin reduction assay; type: cell-based; conditions: read-out: TC50 (the source's name); in short: as §3
# [20] = Therapeutic index, ratio of TOX50 for human MRC5 cells to IC50 Plasmodium falciparum 3D7; type: cell-based; in short: as §2
# [21] = Cytotoxicity against human MRC5 cells by resazurin reduction assay; type: cell-based; conditions: read-out: TC50 (the source's name); in short: as §3
# [22] = Chemical stability in dichloromethane assessed as tetraoxane recovery after 7 days; type: physicochemical; conditions: read-out: Stability
# [23] = Chemical stability in phosphate buffer assessed as tetraoxane recovery at pH 7.4 after 16 hrs; type: physicochemical; conditions: read-out: Stability
# [24] = Therapeutic index, ratio of TOX50 for human […] cells to IC50 Plasmodium falciparum 3D7; type: cell-based; in short: as §2
# [25] = Cytotoxicity against african green monkey Vero cells by resazurin reduction assay; type: cell-based; conditions: chlorocebus sabaeus, read-out: TC50 (the source's name); in short: as §3
# [26] = Cytotoxicity against rat L6 cells by resazurin reduction assay; type: cell-based; conditions: read-out: TC50 (the source's name); in short: as §3
# [27] = Chemical stability assessed as endoperoxide recovery after 4 hrs by iron degradation study; type: physicochemical; conditions: read-out: Stability
# In short: (§4)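 Endoperoxide (1.0 equiv FeBr₂) was held in THF for 4, 8, 24 or 48 h. The residue was purified by flash column chromatography, and the percent recovery of starting endoperoxide was calculated.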
# [28] = Chemical stability assessed as endoperoxide recovery after 24 hrs by iron degradation study; type: physicochemical; conditions: read-out: Stability; in short: as §4
# [29] = Chemical stability assessed as endoperoxide recovery after 48 hrs by iron degradation study; type: physicochemical; conditions: read-out: Stability; in short: as §4
# [30] = Chemical stability assessed as endoperoxide recovery after 8 hrs by iron degradation study; type: physicochemical; conditions: read-out: Stability; in short: as §4
# [31] = tested on: Plasmodium falciparum; experiment: Antimalarial activity against Plasmodium falciparum
# [32] = tested on: Plasmodium berghei; experiment: Antimalarial activity against Plasmodium berghei ANKA infected mice (Mus musculus) by peroral dose; type: functional; conditions: po
smiles,measurement,setting,value
O=C(N1CCOCC1)N1CCC2(CC1)OOC1(OO2)C2CC3CC(C2)CC1C3,IC50,[1],4.7 nM
Nc1ccc2cc3ccccc3cc2c1 [2-AMINOANTHRACENE],Activity,[2],1.08
same,Activity,[3],7.34
same,Activity,[4],1.1
same,Activity,[5],6.09
O=S(=O)(c1ccccc1)N1CCC2(CC1)OCC1(OO2)C2CC3CC(C2)CC1C3 (centres undefined),IC50,[1],> 1000 nM
CCS(=O)(=O)N1CCC2(CC1)OOC1(CCCCCCCCCCC1)OO2,IC50,[1],29.1 nM
CCS(=O)(=O)N1C2CCC1CC1(C2)OOC2(OO1)C1CC3CC(C1)CC2C3 (centres undefined),IC50,[1],60.6 nM
CS(=O)(=O)N1CCC2(CC1)OOC1(CCCCCCCCCCC1)OO2,IC50,[1],27.8 nM
O=S(=O)(c1ccccc1)N1CCC2(CC1)OOC1(CCCCCCCCCCC1)OO2,IC50,[1],131 nM
O=S(=O)(c1ccc(F)cc1)N1CCC2(CC1)OOC1(OO2)C2CC3CC(C2)CC1C3,IC50,[1],16.7 nM
CS(=O)(=O)N1CCC2(CC1)OOC1(OO2)C2CC3CC(C2)CC1C3,IC50,[1],10.2 nM
"C[C@H]1[C@H](OC(=O)CCC(=O)O)O[C@@H]2OC3(C)CC[C@H]4[C@H](C)CC[C@@H]1[C@@]24OO3 (single isomer, unassigned) [SODIUM ARESUNATE]",IC50,[1],0.6 nM
same,IC50,[6],0.7 nM
O=S(=O)(c1ccc(Cl)cc1)N1CCC2(CC1)OOC1(OO2)C2CC3CC(C2)CC1C3,IC50,[1],22.7 nM
CCN(CC)Cc1cc(Nc2ccnc3cc(Cl)ccc23)ccc1O,IC50,[7],6.4 nM
same,IC50,[8],4.7 nM
same,IC50,[9],4.5 nM
same,IC50,[10],5.9 nM
same,IC50,[11],7.7 nM
same,IC50,[12],6.1 nM
same,IC50,[6],10.2 nM
CCS(=O)(=O)N1CCC2(CC1)OOC1(OO2)C2CC3CC(C2)CC1C3,Activity,[2],1.07
same,IC50,[7],2.4 nM
same,TI,[13],> 9090
same,CC50,[14],> 50000 nM
same,IC50,[8],1.9 nM
same,IC50,[9],3 nM
same,TI,[15],5640
same,TI,[16],> 9090
same,remaining at 168 h,[17],97.8%
same,remaining at 168 h,[18],92.3%
same,CC50,[19],> 50000 nM
same,TI,[20],> 9090
same,CC50,[21],> 50000 nM
same,Activity,[3],0.98
same,remaining at 168 h,[22],96.2%
same,Activity,[4],1.03
same,IC50,[10],3.8 nM
same,IC50,[11],2.7 nM
same,IC50,[12],3 nM
same,Activity,[5],0.95
same,remaining at 16 h,[23],93.2%
same,IC50,[1],5.55 nM
same,IC50,[6],3 nM
same,TI,[24],> 9090
same,CC50,[25],> 50000 nM
same,CC50,[26],31000 nM
O=S(=O)(C1CC1)N1CCC2(CC1)OOC1(OO2)C2CC3CC(C2)CC1C3,Activity,[2],1.09
same,TI,[13],> 14300
same,CC50,[14],> 50000 nM
same,TI,[15],> 14300
same,TI,[16],> 14300
same,CC50,[19],> 50000 nM
same,TI,[20],> 14300
same,CC50,[21],> 50000 nM
same,Activity,[3],0.99
same,Activity,[4],1.05
same,Activity,[5],1.07
same,IC50,[1],3.52 nM
same,TI,[24],> 14300
same,CC50,[25],> 50000 nM
same,CC50,[26],> 50000 nM
O=S(=O)(c1ccccc1)N1CCC2(CC1)OOC1(OO2)C2CC3CC(C2)CC1C3,remaining at 4 h,[27],88.7%
same,remaining at 24 h,[28],72%
same,remaining at 48 h,[29],69%
same,IC50,[1],5.46 nM
same,remaining at 8 h,[30],80.5%
O=S(=O)(c1ccc(C(F)(F)F)cc1)N1CCC2(CC1)OOC1(OO2)C2CC3CC(C2)CC1C3,IC50,[1],20.7 nM
O=S(=O)(CC(F)(F)F)N1CCC2(CC1)OOC1(OO2)C2CC3CC(C2)CC1C3,IC50,[1],14.3 nM
O=S(=O)(c1ccccc1)N1CCC2(CC1)OOC1(O2)C2CC3CC(C2)CC1C3 (centres undefined),remaining at 4 h,[27],11%
same,remaining at 24 h,[28],2.6%
same,remaining at 48 h,[29],0%
same,IC50,[1],4.98 nM
same,remaining at 8 h,[30],9%
CC(C)S(=O)(=O)N1CCC2(CC1)OOC1(CCCCCCCCCCC1)OO2,IC50,[1],86.4 nM
O=S(=O)(c1ccccc1)N1CCC2(CC1)COC1(OO2)C2CC3CC(C2)CC1C3 (centres undefined),remaining at 4 h,[27],96.8%
same,remaining at 24 h,[28],56.7%
same,remaining at 48 h,[29],43.2%
same,remaining at 8 h,[30],84.9%
O=C(CC1CCC2(CC1)OOC1(OO2)C2CC3CC(C2)CC1C3)N1CCOCC1 (centres undefined),Activity,[2],1.22
same,IC50,[31],5.2 nM
same,Activity,[3],0.98
same,Activity,[4],1.04
same,Activity,[5],1.02
CC(C)S(=O)(=O)N1CCC2(CC1)OOC1(OO2)C2CC3CC(C2)CC1C3,IC50,[1],5.87 nM
O=C(CCc1ccc(S(=O)(=O)N2CCC3(CC2)OOC2(OO3)C3CC4CC(C3)CC2C4)cc1)NCCCCNc1ccc([N+](=O)[O-])c2nonc12,IC50,[1],16 nM
C[C@@H]1CC[C@H]2[C@@H](C)C(=O)O[C@@H]3O[C@@]4(C)CC[C@@H]1[C@]32OO4 [ARTEMISININ],IC50,[1],9.2 nM
same,ED50,[32],8.42 mg/kg
